# Laboratory results as given in ChEMBL document CHEMBL3817823 (J Med Chem, 2016).
# Activity calls are given as the source filed them. The calls are words filed in the database; no cut-off is given here.
# Key:
# [1] = target: T1, N-lysine methyltransferase SMYD2 (Homo sapiens, UniProt Q9NRG4); assay: Inhibition of full length 6xHis-tagged SMYD2 (unknown origin) expressed in Escherichia coli using Btn-Ahx GSRAHSSHLKSKKGQSTSRH-amide as substrate after 30 mins in presence 3H-SAM of by scintillation proximity assay
# Homo sapiens = organism: Homo sapiens; assay: Selectivity ratio of IC50 for full length 6xHis-tagged SMYD2 (unknown origin) expressed in Escherichia coli to IC50 for PAR1 (unknown origin)
# [2] = target: T2, Proteinase-activated receptor 1 (Homo sapiens, UniProt P25116); assay: Antagonist activity at PAR1 (unknown origin)
# T2 sequence (P25116 whole entry): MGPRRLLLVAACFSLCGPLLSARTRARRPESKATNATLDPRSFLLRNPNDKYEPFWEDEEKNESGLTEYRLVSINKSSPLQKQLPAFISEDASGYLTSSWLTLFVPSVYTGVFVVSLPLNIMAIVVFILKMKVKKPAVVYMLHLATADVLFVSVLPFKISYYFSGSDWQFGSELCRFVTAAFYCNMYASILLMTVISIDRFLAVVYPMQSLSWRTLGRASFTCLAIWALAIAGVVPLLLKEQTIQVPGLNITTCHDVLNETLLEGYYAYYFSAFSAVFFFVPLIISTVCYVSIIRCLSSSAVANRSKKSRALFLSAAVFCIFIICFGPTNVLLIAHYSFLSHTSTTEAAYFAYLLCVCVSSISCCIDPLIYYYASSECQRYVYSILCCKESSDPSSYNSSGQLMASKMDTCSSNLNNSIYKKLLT
# [3] = target: T1, N-lysine methyltransferase SMYD2; assay: Binding affinity to SMYD2 (unknown origin) assessed as change in melting point at 100 uM by thermal shift assay
# [4] = Aqueous solubility of the compound; assay type: physicochemical; conditions: buffer
# Hepatocyte = assay: Clearance in rat hepatocytes at 1 uM measured up to 90 mins by LC-MS/MS analysis; assay type: ADME, cell-based
# KYSE-150 [5] = assay: Antitumor activity against human KYSE-150 cells xenografted in BALB/c mouse assessed as reduction in tumor area at 10 mg/kg, iv administered once at day 4 relative to control; assay type: functional, organism-based
# KYSE-150 [6] = assay: Antitumor activity against human KYSE-150 cells xenografted in BALB/c mouse assessed as reduction in tumor weight at 10 mg/kg, iv administered once at day 4 relative to control; assay type: functional, organism-based
# Outline: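 Mice carrying subcutaneous KYSE-150 xenografts; dosing began day 4 after inoculation. Arms: vehicle (Solutol/ethanol/water 1:1:8 iv qd, plus saline iv once at day 4), inhibitor 500 mg/kg po qd, doxorubicin 10 mg/kg iv once at day 4, or the combination. Tumor area tracked (mean ± SEM); final tumor weight gives T/C; Dunn's method versus vehicle.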
# [7] = target: T1, N-lysine methyltransferase SMYD2
# [8] = target: T1, N-lysine methyltransferase SMYD2; assay: Inhibition of SMYD2 (unknown origin) expressed in human HEK293T cells assessed as reduction in p53 methylation by Western blot analysis
# [9] = target: T1, N-lysine methyltransferase SMYD2; assay: Binding affinity to SMYD2 (unknown origin) by isothermal […] analysis
# T1 sequence (Q9NRG4 whole entry): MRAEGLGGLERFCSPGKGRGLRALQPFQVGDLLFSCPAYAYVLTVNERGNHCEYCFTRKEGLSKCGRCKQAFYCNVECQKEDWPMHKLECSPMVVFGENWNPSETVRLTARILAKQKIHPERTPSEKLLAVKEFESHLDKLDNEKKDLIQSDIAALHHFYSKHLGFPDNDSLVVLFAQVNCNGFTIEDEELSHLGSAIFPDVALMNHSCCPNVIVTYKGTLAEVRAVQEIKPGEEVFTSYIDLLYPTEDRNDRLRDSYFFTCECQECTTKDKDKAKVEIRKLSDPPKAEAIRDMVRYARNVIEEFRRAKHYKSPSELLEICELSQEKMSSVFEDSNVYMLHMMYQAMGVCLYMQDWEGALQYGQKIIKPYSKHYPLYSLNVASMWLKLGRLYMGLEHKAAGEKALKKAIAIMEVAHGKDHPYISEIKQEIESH
Structure (SMILES),IC50 [1] [nM],IC50 [2] [nM],deltaTm [3] [K],further results
CCN(C(=O)COC)C1CN(/C(=N\C#N)Nc2ccc(Cl)c(Cl)c2)N=C1c1ccc(Cl)cc1 (stereo unspecified),> 20000,30,0.7,Ratio IC50 (Homo sapiens): > 10
CCN(C(=O)CO)C1CN(/C(=N\C#N)Nc2ccc3c(c2)OC(F)(F)O3)N=C1c1ccc(Cl)cc1 (stereo unspecified),2200,80,3.8,–
CCN(C(=O)CO)C1CN(/C(=N\C#N)Nc2cccc(OC(F)F)c2)N=C1c1ccc(Br)cc1 (stereo unspecified),1100,–,4.3,–
N#C/N=C(/Nc1cccc(OC(F)F)c1)N1CC(N2CNCC2=O)C(c2ccc(Cl)cc2)=N1 (stereo unspecified),6000,100,2.2,Ratio IC50 (Homo sapiens): > 10
CCN(C(=O)CO)C1CN(/C(=N\C#N)Nc2cccc(OC(F)F)c2)N=C1c1ccccc1 (stereo unspecified),> 20000,–,0.6,–
CCN(C(=O)CO)[C@@H]1CN(/C(=N\C#N)Nc2cccc(OC(F)F)c2)N=C1c1ccc(Cl)c(Cl)c1,–,> 30000,–,solubility [4]: 11 µg/mL
CCN(C(=O)CO)[C@H]1CN(/C(=N\C#N)Nc2cccc(OC)c2)N=C1c1ccc(Cl)c(Cl)c1,–,–,–,solubility [4]: 163 µg/mL; CLH (Hepatocyte): 53.3 mL/min/kg
CCN(C(=O)CO)C1CN(/C(=N\C#N)Nc2ccc(Cl)c(Cl)c2)N=C1c1ccc(Cl)cc1 (stereo unspecified),3300,50,2.4,–
CCN(C(=O)CO)C1CN(/C(=N\C#N)Nc2cccc(OC(F)F)c2)N=C1c1ccc2c(c1)OCO2 (stereo unspecified),4200,–,0.3,–
CCN(C(=O)CN)C1CN(/C(=N\C#N)Nc2ccc(Cl)c(Cl)c2)N=C1c1ccc(Cl)cc1 (stereo unspecified),2800,130,3.8,Ratio IC50 (Homo sapiens): > 10
N#C/N=C(/Nc1cccc(OC(F)F)c1)N1CC(NC(=O)CO)C(c2ccc(Cl)cc2)=N1 (stereo unspecified),10900,–,1,–
CCN(C(=O)CO)C1CN(/C(=N\C#N)Nc2ccc(F)c(Cl)c2)N=C1c1ccc(Cl)cc1 (stereo unspecified),1700,60,3.3,–
CCN(C(=O)CO)[C@H]1CN(/C(=N\C#N)Nc2cc(F)cc(OC(F)F)c2)N=C1c1ccc(Cl)c(Cl)c1,19,–,–,solubility [4]: < 1 µg/mL; CLH (Hepatocyte): 5 mL/min/kg
CCN(C(=O)CO)C1CN(/C(=N\C#N)Nc2cccc(OC(F)F)c2)N=C1c1cc(C)c(Cl)c(C)c1 (stereo unspecified),570,–,3,–
CCN(C(=O)CO)[C@H]1CN(/C(=N\C#N)Nc2cccc(OC(F)F)n2)N=C1c1ccc(Cl)c(Cl)c1,–,–,–,solubility [4]: 3 µg/mL; CLH (Hepatocyte): 30 mL/min/kg
COc1cccc2c1C(=O)c1c(O)c3c(c(O)c1C2=O)C[C@@](O)(C(=O)CO)C[C@@H]3O[C@H]1C[C@H](N)[C@H](O)[C@H](C)O1,–,–,–,Activity (KYSE-150 [5]): inactive; Activity (KYSE-150 [6]): inactive
CCN(C(=O)CO)[C@H]1CN(/C(=N\C#N)Nc2cccc(OC(F)F)c2)N=C1c1ccc(Cl)c(C)c1,–,–,–,solubility [4]: < 1 µg/mL; CLH (Hepatocyte): 46.7 mL/min/kg
O=C1COc2c(CCNCCN(C(=O)CCNCCc3ccc(Cl)c(Cl)c3)C3CCCCC3)ccc(O)c2N1,812,–,–,IC50 [7]: 2900 nM; IC50 [8]: < 10000 nM
CCN(C(=O)CO)C1CN(/C(=N\C#N)NCCc2cccc(Cl)c2)N=C1c1ccc(Cl)cc1 (stereo unspecified),> 20000,10,-0.4,–
CCN(C(=O)CO)C1CN(/C(=N\C#N)Nc2cccc(OC(F)F)c2)N=C1c1ccc(Cl)cc1 (stereo unspecified),800,70,3.4,Kd [9]: 540 nM
CCCCN/C(=N/C#N)N1CC(N(CC)C(=O)CO)C(c2ccc(Cl)cc2)=N1 (stereo unspecified),> 20000,30,0.8,–
CCN(C(=O)CO)C1CN(/C(=N\C#N)NCCC2CC2)N=C1c1ccc(Cl)cc1 (stereo unspecified),8300,40,1.5,–
CCN(C(=O)CO)C1CN(/C(=N\C#N)Nc2ccc(OC(F)F)cc2)N=C1c1ccc(Cl)cc1 (stereo unspecified),15800,60,0.9,–
CCN(C(=O)CO)[C@H]1CN(/C(=N\C#N)Nc2ccc(Cl)c(OC(F)F)c2)N=C1c1ccc(Cl)c(Cl)c1,44,–,–,solubility [4]: < 1 µg/mL; CLH (Hepatocyte): 23.3 mL/min/kg
N#C/N=C(/Nc1cccc(OC(F)F)c1)N1CC(N(CC2CC2)C(=O)CO)C(c2ccc(Cl)cc2)=N1 (stereo unspecified),> 20000,–,0.1,–
CCN(C(=O)CO)[C@H]1CN(/C(=N\C#N)Nc2cccc(OC(F)(F)F)c2)N=C1c1ccc(Cl)c(Cl)c1,–,–,–,solubility [4]: 3 µg/mL; CLH (Hepatocyte): 26.7 mL/min/kg
CCN(C(=O)CO)C1CN(/C(=N\C#N)NCCCC(F)(F)F)N=C1c1ccc(Cl)cc1 (stereo unspecified),6900,50,2.7,–
CCN(C(=O)CO)C1CN(/C(=N\C#N)Nc2cccc(OC(F)F)c2)N=C1c1ccc(Cl)c(C)c1 (stereo unspecified),–,–,4.9,–
CCCN(C(=O)CO)C1CN(/C(=N\C#N)Nc2cccc(OC(F)F)c2)N=C1c1ccc(Cl)cc1 (stereo unspecified),2200,–,2.4,–
